Reference: the RNAGym collection of RNA variant scans (doi:10.1126/science.aae0568)
Fewer inactive variants are shown than the library holds.

B1: tRNA (parent)
chain: GUUCCGUUGGCGUAAUGGUAACGCGUCUCCCUCCUAAGGAGAAGACUGCGGGUUCGAGUCCCGUACGGAACG

Variants of: B1
Test: yeast fitness relative to wild type (ratio to wild type); higher = fitter; tRNA-Arg(CCU), competitive growth, 37 C, YPD
Procedure, shortened: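 Amplicons of the tRNA-Arg(CCU) gene were sequenced, 100-nucleotide paired-end, from the start population and from each end population of a pooled yeast competition. The competition, in six parallel replicates, lasted 24 hours in YPD at 37°C. Fitness relative to wild type was calculated from changes in genotype frequencies. Genotypes had to have ≥ 100 starting reads, and estimates < 0.5 were set to 0.5.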

Row | Variant | yeast fitness
1 | GUUCCGGUGGCGUAAUGGUAACGCGUCUCCCUCCUAAGGAGAAGACUGCGGGUUCGGGUCCCGUACGGAACG | 0.72
2 | GUUCCGCUAGCGUAAUGGUAACGCGUCUCCGUCCUAAGGAGAAGACUGCGGGUUCGAGUCCCGUACGGAACG | 0.77
3 | GUUCCGCUGGCGUAAUGGUAACGCGUCUCCCUACUAAGGUGAAGACUGCGGGUUCGCGUCCCGUACGGAACG | 0.662
4 | GUUCCGCUGGCGUAAUGGUAACGCGUCUCCCUCCUAAGGAUAAGACUGCGGGUUCGACUCCCGUACGGAACG | ≤ 0.5
5 | GUUCCGGUGGCGUAAUGGUAACGCGUCUCCCUCCUCAGGAGAAGACUGCGGGUUCGAGUCCCGUACGGAACG | 0.614
6 | GUUCCGCUGGCGUAAUGGUAACGCGUCUCCCUUCUAAGGAGAAGACUGCGGGUUCGAGUCCCGUACAGAACG | ≤ 0.5
7 | GUUCCGCUGGCGUAAUGGUAACGCGUCUCUCUCCUAAGGAGAAGACUGCGGGUUCGAGUCACGUACGGAACG | ≤ 0.5
8 | GUUCCGCUGGCGUAAUGGUAACGCGUCUCUCUCAUAAGGAGAAGAUUGCGGGUUCGAAUCCCGUUCGGAACG | ≤ 0.5
9 | GUUCCGCUGGCGUAAUGGUAACGCGUCUCCCUCUUAAGGAGAAGACUGAGGGUUCCAGUCCAGUCCGGAACG | ≤ 0.5
10 | GUUCCGCUGGCGUAAUGGUAACGCGUCUCCCUGCUAAGGAGAAGACUGCGGGUUCGAGUCCCGUACGGAACG | 0.58
11 | GUUCCGCUGGCGUAAUGGUAACGCGUCUCCGUCCUAAGGAGAAGUCUGCGGGUUCGAGUCCCGUACGGAACG | ≤ 0.5
12 | GUUCCGCUGGCGUAAUGGUAACGCGUCUCCCUCCUAAGGAGAACACUGCGGGUUCGAGUCCCGUACGGAACG | 0.84
13 | GUUCCGCUGCCGUAAUGGUAACGUGUCUCCCUCCUAAGGAGAAGAUUGCGGGUUCGAGUCCCCUACGGAACG | ≤ 0.5
14 | GUUCCGGUGGCGUACUGGUAACGUGUCUCCCUCCUAAGGAGAGGACUGCGAGUCCGAGUCCCGUACCGAACG | 0.78
15 | GUUCCGCUGGCGUAAUGAUAACGCGUCUCCCUCCUAAGGAACAGACUGCCGGUUCGAGUCCCGUACGGAGCG | ≤ 0.5
16 | GUUCCGCUGGCGUAAUAGUAACGCGUCUCCCUCCUAAGGAGAAGACUGCGGGUUCGAGUCCUGUACGGAACG | ≤ 0.5
17 | GUUCCGGUGGCGUGAUGGUAACGCGUCUCCCUCCGAAGGAGAAGAAUGCGGGUUCGAGUCCCCUUCGGAACG | ≤ 0.5
18 | GUUCCGCUGGCGUAAUGGUAACGCGUCUCCCUCCUAAGGAGAAGACUGCGGGAUCGAGUCCCGUACGGAGCG | ≤ 0.5
19 | GUUCCGCUGGCGUAAUGGUAACGCGUCUCCCUCCUAAGGAGAAGACUGAGGGUUCGAGUCCUGUACGGAUCG | ≤ 0.5
20 | GUUCCGCUGGCGUAAUGGUAACGCGUCUCCCUCCUAAGGAGAAGACUGCGGGUUCGAGUCCCGUACUGAUCG | 0.544
21 | GUUCCGCUGGCGUAAUGGUAACGCGUCUCCCCGCUAAGGAGAAGACUGCGGGUUCGAGUCCCGUACGGAGCG | ≤ 0.5
22 | GUUCCGCUGGCGUAAUGGUAACGCGUCUCCCUGCUAGGGAGAAGACUGCGGGUUCGAGUCCCGUACGGAGCG | ≤ 0.5
23 | GUUCCGCUGGCGUAAUGGUAACGCGUCUCCUUCCUAAGGAGAAGACUGCGGGUUCGUGUCCCGUACGGCACG | ≤ 0.5
24 | GUUCCGCUGGCGUAAUGGUAACGCGUCUCCCUCCUAAGGAGAAGACUGCGGGUUCGAGUCCCCUACGGAACG | 0.611
25 | GUUCCGGUGGCGUAGUGGUAACGCGUCUCCCUCCUAAGGAGAAGACUGCGGGUUCGAGUCCCGUACGGAACG | 0.913

Row | Variant | yeast fitness
26 | GUUCCGGUGGCGUAAUGGUACCGCGUCUCCCUCCUAAGGAGAAGACUGCGGGUUCGAGACCCGUACGGAACG | ≤ 0.5
27 | GUUCCGGUGGCGUAAUGGUAACGCGUCUCCCUCCUAAGGAGAAGACUGCGGGUUCGAGUCCCGUGUGGAACG | 0.876
28 | GUUCCGCUGGCGUAAUGGUAACGCGUCUCCCUCUUAAGGAGAAGACUGCGGCUUCGAGUCCCGUACGGAACG | 0.579
29 | GUUCCGCUAGCGCAAUGGUAUCGCGUCUCCCUCCUAAGGAGAAGACUGCGGGUUCAAGUCCCGUACGGAACG | ≤ 0.5
30 | GUUCCGCUGGCGUAAUGGUAACGCGUCUCCCUCCUAAGGAGAAGACUGCGGGUUCGAGUCCCGAACGGAACG | 0.923
31 | GUUCCGCUCGCGUAAUGGUAACACGUCUCCCUCCUCAGGAGAAGACUGCGGGUUCGAGUCCCGUAAGGAACG | 0.544
32 | GUUCCGCUGGCGUAAUGGUAACGCGUCUCCCUCCUAAGGAGAAGACUGGGGGUUCGAGUCCCAUACGGAACG | 0.748
33 | GUUCCGCUGGCGUAAUGGUAACGCGUCUCCCUCUUAAGGAGAAGCCUGCGGGUUCGAGUGCCGUCCGGAACG | ≤ 0.5
34 | GUUCCGCUGGCGUAAUGGUAACGCGUCUCCCUCCUAAGGAGAAGACUGCGGGUUCGAGUCCCGUACGAAACG | 0.87
35 | GUUCCGCUGGCGUAAUGGUAACGCGUCUCCCUCCUAAGGAGAAGAUUGCGGGUUCGAGUCACGUACAGAACG | 0.561
36 | GUUCCGCUGGCGUAAUGGUAACGCGUCUCCCUCCUAAGGAGAAGACUGUGGGUUCGAGUCCCGUACGGAACG | 0.873
37 | GUUCCGCAGGCGUAAUGGUGACGGGUCUCCCUCCUAAGGAGAAGACUGCGGGUUCGAGUCCCGCACGGAACG | ≤ 0.5
38 | GUUCCGGUGGCGUAAUGGUAGCGCGCCUCCAUCCUAACGAGAAGACUGCGGGUUCGAGUCCCGUACGGAACG | ≤ 0.5
39 | GUUCCGCUGGCGUAAUGGUAACGCGUCUCCCUCCUAAGGAACAGACUGCCGGUUCGAGUCCCGUACGGAACG | 0.592
40 | GUUCCGCUGGCAUAAUGGUAACGCGUCUCCUUCCUAAGGAGAAGACUGCGGAUUCGAGUCCCGUACGGAACG | ≤ 0.5
41 | GUUCCGCAGGCGUAAUGGUAACGCGUUUCCCUCCUAAGGAGAAGACUGCGGGUUCGAGUCCCGUACGGAACG | ≤ 0.5
42 | GUUCCGCUGGCGUAAUGGUAACGCGUCUCCCUCCUAAGGAGAAGACUCCGGGUUCGAGUCCCGUACGGAACG | 0.828
43 | GUUCCGCUGGCGUAAUGGUAACGCGUCUCCCUCCUAAGGAGAAGACUACGGGUUCGAGUCCCGUACGGAACG | 0.884
44 | GUUCCGCUGGCGUAAUGGUAACGCGUCUCCCUCCUAAGGAACAGACUGCCGGUUCGAGUCCCGUACGGAGCG | 0.571
45 | GUUCCGCUGGCGUAAUGGUAACGCGUCUCCCUCCUAAGGAGAAGACUGCGGGUUCGAGUCCGGUACGGAACG | 0.61
46 | GUUCCGCUGGCGUAAUGGUAACGCGUCUCCCUCCUAAGGAGAAGACUGCGGGUUCGAGUCCUGUACGGAACG | 0.802
47 | GUUCCGCUGGCGUAAUGGUAACGCGUCUCCCUCCUAAGGAGAAGACUGCGGGGUCGAGUCCCGUACGGAACG | ≤ 0.5
48 | GUUCCGGUGGCGUAAUGGUAACGCGUCUCCCUCCUAAGGUGAAGACUGCGGGUUCGAGUCCCGUACGGAACG | 0.985
49 | GUUCCGGUGGCGUAAUGGUACCGCGUCUCCCUCCUAAGGAGAACACUGCGGGUUCGAGUCCCGUACGGUACG | ≤ 0.5
50 | GUUCCGCUAGCGCAAUGGUAUCGCGUCUCCCUCCUAACGAGAAGAAUGCGGGUUCGAGUCCCGUACGGAACG | ≤ 0.5

Row | Variant | yeast fitness
51 | GUUCCGCUGGCGUAAUGGUAACGCGUCCCCCUCCUAAGGAGAAGACUGCGGGUUUGAGUCCCGUACGGAACG | ≤ 0.5
52 | GUUCCGCUGGCGCAAUGGUAACGCGUCUCCGUCUUAAGGAGAAGACUGCGGGUUUGAAUCUCGUACGGAACG | ≤ 0.5
53 | GUUCCGCUGGCGAAAUGGUAACGUGUCUCCCUCCUAAGGAGAAGACUGCUAGUUCGAGACCCGUCCGGAACG | ≤ 0.5
54 | GUUCCGCUGGCGUAAUGGUAACGCGUCUCCGUACUAAGGAGAAGACUGCGGGUUCGAGUCCCGUAAGGAACG | ≤ 0.5
55 | GUUCCGCUGGCGUAAUGGUAACGCGUCUCUCUCCUAAGGAGAAGACUGCGGGUUCGAGUCCCGUACGGAACG | 0.826
56 | GUUCCGCUGGCGUAAUAGUAACGCGUCUCCCUCCUAAGGAGAAGACUGCGGGUUAGAGUCCCGUACGGAACG | ≤ 0.5
57 | GUUCCGCUGGCGUAAUGGUAACGCGUUUCCCUCCUAAGGAGAUGACUGCGGGUUCGAGUCUCGUACGGAACG | ≤ 0.5
58 | GUUCCGCUGGCGUAAUGGUAACGCGUCUCCCGCCUAAGGAGAAGACUGCGGGUUCGAGUCCCGUACGCAACG | ≤ 0.5
59 | GUUCCGCUGGCGUAAUGGUAACGCGUCUUCCUCCUAAGGAGAAGACUGCGGGUUCGAGUCCCGUACGGAACG | 0.754
60 | GUUCCGCUGGCGUAAUGGUAACGCGUCUGCCUCCUAAGGAGAAGACUGCGGGUUCGAGUCCCGUACGGAACG | 0.677
61 | GUUCCGGUGGCGUAAUGGUGACGCGUUUCCCUCCUAAGGAGAAGACUGGGGCUUCGAGUCCCGUACGGAGCG | ≤ 0.5
62 | GUUCCGCUGGCGUAAUGGUAACGCGUCUCCCUCCUAAGGAACAGACUGCCGGUUCGAGUCCCGUACCGAACG | ≤ 0.5
63 | GUUCCGCUGGCGUAAUGGUAACGCGGCUCCCUCCUAAGGAGAAGACUGCGGGUUCGAGUCCCGUACGGAACG | 0.649
64 | GUUCCGCUGGCGUAAUGGUAACGCGACUCCCUCCUAAGGAGAAGACUGCGGGUUCGAGUCCCGUACGGAACG | 0.777
65 | GUUCCGGUGGCGUACAGGUAACGCGUCUCCCUGCUACGGAGAAGACUGAGGGCUCGAGUCCCGUACGGAACG | ≤ 0.5
66 | GUUCCGCUGGCGUAAGGGUAACGCGUCUUCAUCCUAAGGAGAAGAUUGCGGGUUCGAGUCCCGUACGGAACG | 0.566
67 | GUUCCGCAGGCGUAAUGGUAACGCGUCUCCCUCCUAAGGAGAAGACUGCGGGUUCGAGUCCUGUACGGAACG | ≤ 0.5
68 | GUUCCGCUGGCGUAAUGGUAACGCGUCUCCCUCCCAAGGAGAAGACUGCGGGUUCGAGUCCCGUACGGAACG | 0.86
69 | GUUCCGCUGGCGUAAUGGUAACGCGUCUCCCUGCUAAGGGGAAGACUGCGGGUUCGAGUCCCGUACGGAACG | ≤ 0.5
70 | GUUCCGGUGGCGUUAUGGAAAUGCGUCUCCCUCCUAAGGAGAAGACUGCGGGUUCGAGUCACGUACGGAACG | ≤ 0.5
71 | GUUCCGCUGGCGUAAUCGUGACGCGUAUCCCUCCUAAGGAGAAGACUACGGGUUCGAGUCCCGUACGGAACG | 0.509
72 | GUUCCGGUGGCGUAGUGGCAGCGCGUCUCCCUCCUAAGGAAAAGACUGCGGGUUCGAGUCCCGUACGGAACG | 0.535
73 | GUUCCGCUGGCGUAAUGGUAACGCGUCUCCCUCCUAAAGAGAAGACUGCAGGUUCGAAACCCGUACGGAACG | 0.579
74 | GUUCCGCUGGCGUAAUGGUAACGCGUCUACCUCCUAAGGAGAAGACUGCGGGUUCGAGUCCCGUGCGGAACG | ≤ 0.5
75 | GUUCCGCUGGCGUAAUGGUAACGCGUCUCCCGCCUAAGGAGAAGACUGCGGGUUCGAGUCCCGUACGGAACG | 0.576
